Assay results reported in ChEMBL document CHEMBL3271964, “Synthesis and biological activity of new 2-nitroimidazole derivatives” (J Med Chem, 1978).
In brackets after ≈: the same amount, converted by molar mass. Activity calls are given as the source filed them.

Assays:
Mus musculus [1] = assay: Toxicity in CF1 mouse assessed as reduction in respiratory rate at 10 to 600 mg/kg, po by Irwin test; type: organism-based; set-up: dose 10-600 mg/kg, route oral; conditions: in vivo
Summary of the method: (§1)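 Irwin observational method in male CF1 mice (19–22 g). Oral dosing of a suspension in 0.5% Methocel 90-HG at 10 mL/kg, up to 600 mg/kg; controls received saline. Directly observable behavioural and autonomic changes were scored, with the threshold dose for onset recorded.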

Trichomonas vaginalis [2] = assay: Antimicrobial activity against Trichomonas vaginalis by broth dilution method; type: functional
Clostridium perfringens = assay: Antimicrobial activity against Clostridium perfringens ISS 30543 by broth dilution method; type: functional
Mus musculus [3] = assay: Toxicity in CF1 mouse assessed as reduction in opening of eyelid at 10 to 600 mg/kg, po by Irwin test; type: organism-based; set-up: dose 10-600 mg/kg, route oral; conditions: in vivo; summary of the method: as §1
Staphylococcus aureus = assay: Antimicrobial activity against Staphylococcus aureus Tour by microtitre method; type: functional
Mus musculus [4] = assay: Toxicity in CF1 mouse assessed as ataxia at 10 to 600 mg/kg, po by Irwin test; type: organism-based; set-up: dose 10-600 mg/kg, route oral; conditions: in vivo; summary of the method: as §1
Mus musculus [5] = assay: Toxicity in CF1 mouse assessed as reduction in spontaneous activity at 10 to 600 mg/kg, po by Irwin test; type: organism-based; set-up: dose 10-600 mg/kg, route oral; conditions: in vivo; summary of the method: as §1
Mus musculus [6] = assay: Toxicity in CF1 mouse assessed as change in sleeping time at 300 mg/kg, po administered 30 mins prior to hexobarbital sodium challenge relative to vehicle-treated control; type: organism-based; set-up: dose 300 mg/kg, route oral; conditions: in vivo, 0.5 h
Summary of the method: (§2)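 Male CF1 mice (19–22 g), groups of 30, given oral doses as a 0.5% Methocel 90-HG suspension at 10 mL/kg; saline controls (90 animals). Hexobarbital sodium 75 mg/kg ip given 30 min later, at 25–26 °C. Sleeping time given as mean ± SE and as % change vs controls; Dunnett's t test.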

Mus musculus [7] = assay: Toxicity in CF1 mouse assessed as change in sleeping time at 600 mg/kg, po administered 30 mins prior to hexobarbital sodium challenge relative to vehicle-treated control; type: organism-based; set-up: dose 600 mg/kg, route oral; conditions: in vivo, 0.5 h; summary of the method: as §2
Streptococcus pyogenes = assay: Antimicrobial activity against Streptococcus pyogenes C 203 by microtitre method; type: functional
Mus musculus [8] = assay: Toxicity in CF1 mouse assessed as reduction in curiosity at 10 to 600 mg/kg, po by Irwin test; type: organism-based; set-up: dose 10-600 mg/kg, route oral; conditions: in vivo; summary of the method: as §1
Mus musculus [9] = assay: Toxicity in CF1 mouse assessed as flaccid paralysis at 600 mg/kg, po by Irwin test; type: organism-based; set-up: dose 600 mg/kg, route oral; conditions: in vivo; summary of the method: as §1
Mus musculus [10] = assay: Toxicity in CF1 mouse assessed as reduction in body tone at 10 to 600 mg/kg, po by Irwin test; type: organism-based; set-up: dose 10-600 mg/kg, route oral; conditions: in vivo; summary of the method: as §1
Mus musculus [11] = assay: Toxicity in CF1 mouse assessed as cyanosis at 10 to 600 mg/kg, po by Irwin test; type: organism-based; set-up: dose 10-600 mg/kg, route oral; conditions: in vivo; summary of the method: as §1
Mus musculus [12] = assay: Toxicity in CF1 mouse assessed as reduction in heart rate at 10 to 600 mg/kg, po by Irwin test; type: organism-based; set-up: dose 10-600 mg/kg, route oral; conditions: in vivo; summary of the method: as §1
[13] = test system: Mycoplasmoides gallisepticum; assay: Antimicrobial activity against Mycoplasma gallisepticum S6 Weybridge by broth dilution method; type: functional
[14] = Therapeutic index, ratio of LD50 for po dosed mouse to ED50 for Trichomonas vaginalis infected in po dosed mouse; type: organism-based; conditions: in vivo, read-out: Ratio LD50/ED50
Summary of the method: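 Ratio of two mouse values, both dosed orally. The LD50 comes from acute toxicity, with compounds suspended in aqueous 0.5% Methocel 90-HG. The ED50 comes from subcutaneous T. vaginalis infection treated orally. The ED50 vehicle varied by compound: suspension in aqueous 0.75% sodium carboxymethylcellulose, DMF-H2O, DMF-phosphate buffer pH 7.38, or H2O.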

Mus musculus [15] = assay: Inhibition of strychine sulfate/pentetrazole-induced death in CF1 mouse at 300 to 600 mg/kg, po administered 60 mins prior to strychine sulfate/pentetrazole challenge; type: functional, organism-based
Mus musculus [16] = assay: Inhibition of strychine sulfate/pentetrazole-induced death in CF1 mouse at 250 to 500 mg/kg, po administered 60 mins prior to strychine sulfate/pentetrazole challenge; type: functional, organism-based
Mus musculus [17] = assay: Toxicity in CF1 mouse assessed as reduction in heart rate at 60 to 600 mg/kg, po by Irwin test; type: organism-based; set-up: dose 60-600 mg/kg, route oral; conditions: in vivo; summary of the method: as §1
Trichomonas vaginalis [18] = assay: Antimicrobial activity against Trichomonas vaginalis infected in po dosed mouse relative to metronidazole; type: functional
Summary of the method: (§3)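 Mice infected subcutaneously, then dosed orally. Vehicle depended on compound: suspension in aqueous 0.75% sodium carboxymethylcellulose, DMF-H₂O, DMF-phosphate buffer pH 7.38, or water. ED₅₀ determined, with metronidazole run in parallel. The relative value is ED₅₀ (test) / ED₅₀ (metronidazole).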

Mus musculus [19] = assay: Toxicity in CF1 mouse assessed as reduction in curiosity at 60 to 600 mg/kg, po by Irwin test; type: organism-based; set-up: dose 60-600 mg/kg, route oral; conditions: in vivo; summary of the method: as §1
Mus musculus [20] = assay: Toxicity in CF1 mouse assessed as reduction in body tone at 60 to 600 mg/kg, po by Irwin test; type: organism-based; set-up: dose 60-600 mg/kg, route oral; conditions: in vivo; summary of the method: as §1
Mus musculus [21] = assay: Toxicity in CF1 mouse assessed as change in sleeping time at 500 mg/kg, po administered 30 mins prior to hexobarbital sodium challenge relative to vehicle-treated control; type: organism-based; set-up: dose 500 mg/kg, route oral; conditions: in vivo, 0.5 h; summary of the method: as §2
Rattus norvegicus [22] = assay: Inhibition of carrageenan-induced edema in rat; type: functional, organism-based
Mus musculus [23] = assay: Toxicity in CF1 mouse assessed as reduction in opening of eyelid at 60 to 600 mg/kg, po by Irwin test; type: organism-based; set-up: dose 60-600 mg/kg, route oral; conditions: in vivo; summary of the method: as §1
Rattus norvegicus [24] = assay: Effect on pressor response in conscious normotensive rat up to 50 mg/kg; type: functional, organism-based; set-up: dose 50 mg/kg
Mus musculus [25] = assay: Toxicity in CF1 mouse assessed as reduction in respiratory rate at 60 to 600 mg/kg, po by Irwin test; type: organism-based; set-up: dose 60-600 mg/kg, route oral; conditions: in vivo; summary of the method: as §1
Mus musculus [26] = assay: Toxicity in CF1 mouse assessed as reduction in spontaneous activity at 60 to 600 mg/kg, po by Irwin test; type: organism-based; set-up: dose 60-600 mg/kg, route oral; conditions: in vivo; summary of the method: as §1
Mus musculus [27] = assay: Toxicity in CF1 mouse assessed as cyanosis at 60 to 600 mg/kg, po by Irwin test; type: organism-based; set-up: dose 60-600 mg/kg, route oral; conditions: in vivo; summary of the method: as §1
Mus musculus [28] = assay: Toxicity in CF1 mouse assessed as change in sleeping time at 250 mg/kg, po administered 30 mins prior to hexobarbital sodium challenge relative to vehicle-treated control; type: organism-based; set-up: dose 250 mg/kg, route oral; conditions: in vivo, 0.5 h; summary of the method: as §2
Mus musculus [29] = assay: Toxicity in CF1 mouse assessed as ataxia at 60 to 600 mg/kg, po by Irwin test; type: organism-based; set-up: dose 60-600 mg/kg, route oral; conditions: in vivo; summary of the method: as §1
Trichomonas vaginalis [30] = assay: Antimicrobial activity against Trichomonas vaginalis infected in po dosed mouse; type: functional; summary of the method: as §3
[31] = Acute toxicity in po dosed mouse; type: organism-based; conditions: in vivo
Summary of the method: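 Acute toxicity in mice by the oral route. Compounds were given as suspensions in aqueous 0.5% Methocel 90-HG.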

[32] = Solubility of the compound in water; type: physicochemical; conditions: buffer

Structure (SMILES)	MIC (Trichomonas vaginalis [2]) [µg/mL]	MIC (Clostridium perfringens) [µg/mL]	MIC (Staphylococcus aureus) [µg/mL]	MIC (Streptococcus pyogenes) [µg/mL]	MIC [13] [µg/mL]	selectivity ratio [14]	Ratio ED50 (Trichomonas vaginalis [18])	ED50 (Trichomonas vaginalis [30]) [mg/kg]	LD50 [31] [mg/kg]	further results
Cc1ncc([N+](=O)[O-])n1CCO [METRONIDAZOLE]	5 (≈ 29.2 µM)	0.6 (≈ 3.51 µM)	> 300	> 300	> 300	658				Activity (Mus musculus [1]): Toxic; Activity (Mus musculus [3]): Toxic; Activity (Mus musculus [4]): Toxic; Activity (Mus musculus [5]): Toxic; Activity (Mus musculus [6]): 29.2%; Activity (Mus musculus [7]): 55.9%; Activity (Mus musculus [8]): Toxic; Activity (Mus musculus [9]): Toxic; Activity (Mus musculus [10]): Toxic; Activity (Mus musculus [11]): Toxic; Activity (Mus musculus [12]): Toxic; inhibition (Mus musculus [15]): Active
Cn1c(C(C)(C)OC(=O)Oc2ccccc2)cnc1[N+](=O)[O-]	2 (≈ 6.55 µM)	10 (≈ 32.8 µM)	100 (≈ 328 µM)	100 (≈ 328 µM)	> 100	1970	0.28			inhibition (Mus musculus [16]): Active; Activity (Mus musculus [17]): Toxic; Activity (Mus musculus [19]): Toxic; Activity (Mus musculus [20]): Toxic; Activity (Mus musculus [21]): 18.1%; inhibition (Rattus norvegicus [22]): inactive; Activity (Mus musculus [23]): Toxic; Activity (Rattus norvegicus [24]): inactive; Activity (Mus musculus [25]): Toxic; Activity (Mus musculus [26]): Toxic; Activity (Mus musculus [27]): Toxic; Activity (Mus musculus [28]): 15.5%; Activity (Mus musculus [29]): Toxic
Cn1c(C(C)(C)OC(=O)c2ccccc2)cnc1[N+](=O)[O-]	> 100	3.1 (≈ 10.7 µM)	100 (≈ 346 µM)	100 (≈ 346 µM)	50 (≈ 173 µM)		1.62	16.2		
Cn1c(C(C)(C)OC(=O)NN)cnc1[N+](=O)[O-]	100 (≈ 411 µM)	3.1 (≈ 12.7 µM)	> 100	100 (≈ 411 µM)	25 (≈ 103 µM)	141	0.33	4.67	660	
CS(=O)(=O)[O-].Cn1c(C(C)(C)[n+]2ccccc2)cnc1[N+](=O)[O-]	> 100	> 100	> 100	> 100	> 100		>4	> 40		solubility [32]: soluble
O=[N+]([O-])c1cncn1CCN1CCOCC1 [NIMORAZOLE]	12.5 (≈ 55.3 µM)	0.6 (≈ 2.65 µM)	> 300	> 300	> 300	40	4.66	37.9	1530	
CCS(=O)(=O)CCn1c([N+](=O)[O-])cnc1C [TINIDAZOLE]	3.1 (≈ 12.5 µM)	0.3 (≈ 1.21 µM)	300 (≈ 1210 µM)	> 300	> 300	1280	0.43	2.5	3200	
